Experimental data published in publication PMC5811788 (Journal of Clinical Pharmacology, 2017).
Several values for one entry are separate records, joined by “and”; a condition that tells them apart may be missing. Equal entries are not always repeated. Where two headings read alike, the source gives them in different places. Marks after values point to notes of the source that are not given here. Values belong to the molecule of their own block, whether it stands above or below them.

Columns and labels:
[1] = doses of 20 and 40 mg/day; cited from earlier work
[2] = ref data on file; Kyowa Kirin Pharmaceutical Development, Inc.; cited from earlier work
[3] = tested on: P‐glycoprotein (P‐gp); conditions: ref data on file; Kyowa Kirin Pharmaceutical Development, Inc.; cited from earlier work
[4] = tested on: A2A receptor; conditions: A2A vs A1, A2B, A3; cited from earlier work
[5] = Safety and tolerability; assay type: in vivo, healthy subjects (human); conditions: for Subjects who experienced AEs: 20 subjects
[6] = tested on: cytochrome P450 (CYP) isoenzymes; conditions: ref data on file; Kyowa Kirin Pharmaceutical Development, Inc.; cited from earlier work
[7] = in those who received various CYP3A4 inhibitors; 1449 healthy subjects and PD patients; cited from earlier work
[8] = assay type: in vivo, healthy subjects (human); conditions: for AUC(0-t): AUClast; for Geometric Mean Ratio (90%CI) of AUCinf / Geometric Mean Ratio (90%CI) of AUClast / Geometric Mean Ratio (90%CI) of Cmax: istradefylline + rifampin vs istradefylline alone
Procedure, shortened: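 Crossover in 20 healthy humans. Single oral 40 mg tablet of the test compound given after ≥8 h fast, alone (period 1) or on day 8 of rifampin 600 mg once daily (days 1–20, dosed 2 h after test compound). Venous plasma sampled predose to 312 h. Noncompartmental AUClast and AUCinf, reported as geometric means and geometric mean ratios with 90% CI.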

[9] = cited from earlier work
[10] = coadministration of ketoconazole, healthy subjects; cited from earlier work
[11] = ref data on file; Kyowa Kirin Pharmaceutical Development, Inc.; cited from earlier work; remark: listed apart in the source
[12] = during administration of the substance alone
[13] = istradefylline 40 mg + steady-state rifampin 600 mg/day, arithmetic mean (SD)
[14] = istradefylline 40 mg alone, arithmetic mean (SD)
[15] = healthy subjects, independent of dose
[16] = ln-transformed, istradefylline 40 mg + rifampin 600 mg/day, geometric mean (CV%)
[17] = ln-transformed, istradefylline 40 mg alone, geometric mean (CV%)
[18] = metabolite-to-parent ratio, istradefylline 40 mg alone, arithmetic mean (SD)

Decrease in istradefylline exposure based on AUC values ([8]; during coadministration of steady-state oral rifampin 600 mg/day): ~80%
Cmax ([8]; human, plasma, oral, 40 mg): 171 ng/mL
Tmax ([8]; human, plasma, oral, 40 mg): 2 h
Vd/F ([8]; human, plasma, oral, 40 mg): 515 L
half-life ([8]; human, plasma, oral, 40 mg): 94.8 h
AUC(0-t) ([8]; human, plasma, oral, 40 mg, geometric mean, ln-transformed, istradefylline 40 mg alone, geometric mean (CV%)): 9460 ng·h/mL
AUC(0-t) ([8]; human, plasma, oral, 40 mg, istradefylline 40 mg alone, arithmetic mean (SD)): 9850 ng·h/mL
Cmax ([8]; human, plasma, po, 40 mg): 181 ng/mL
CL/F [8, 13]: 20.6 (6.7) L/h
CL/F [8, 14]: 4.0 (1.5) L/h
CL/F ([8]; istradefylline 40 mg alone, arithmetic mean (SD), listed as istradefylline): 4.0 L/h and 4.00 L/h
Geometric Mean Ratio (90%CI) of AUCinf [8]: 0.19 (0.18–0.20)
Geometric Mean Ratio (90%CI) of AUClast [8]: 0.21 (0.19–0.22)
Geometric Mean Ratio (90%CI) of Cmax [8]: 0.55 (0.49–0.62)
Geometric Mean Ratio (90%CI) of AUCinf ([8]; listed as istradefylline): 0.19
Geometric Mean Ratio (90%CI) of AUClast ([8]; listed as istradefylline): 0.21
Geometric Mean Ratio (90%CI) of Cmax ([8]; listed as istradefylline): 0.55
Compound: CCn1c(=O)c2c(nc(/C=C/c3ccc(OC)c(OC)c3)n2C)n(CC)c1=O [Istradefylline]
OFF time in PD patients [1]: statistically significant improvement in OFF time
Aqueous solubility [2]: poor aqueous solubility
P-gp substrate [3]: not a P‐gp substrate
In vitro affinity, selectivity among adenosine receptor subtypes [4]: higher in vitro affinity toward the A2A receptor than for A1, A2B, and A3 receptors
Subjects who experienced AEs ([5]; during administration of istradefylline + rifampin): 25%
Subjects who experienced AEs [5, 12]: 20%
Tolerability ([5]; given alone or in combination with rifampin): well tolerated
Treatment-related AEs (considered related to istradefylline) ([5]; while receiving istradefylline alone, mild, transient disturbance in attention, asthenia, intermittent dizziness): single subject
CYP isoenzymes partly involved in metabolism [6]: CYP1A2, 2B6, 2C8, 2C9, 2C18, and 2D6*1
Main CYP isoenzymes involved in metabolism [6]: CYP1A1, 3A4, and 3A5
Increase in AUC during the dosing interval at steady state (AUCss) [7]: 38%
Dose proportionality of exposure (Cmax and AUC) ([9]; healthy subjects and PD patients): directly proportional to istradefylline dose (up to 80 mg)
Apparent clearance (CL/F) [9, 15]: 4.1 to 6.0 L/h
Apparent volume of distribution (Vz/F) [9, 15]: 448 to 557 L
Terminal elimination half-life (t1/2) [9, 15]: 67 to 95 h
Increase in AUCinf [10]: 2.5 fold
Bound to plasma protein [11]: ~98%

Compound: CO[C@H]1/C=C/O[C@@]2(C)Oc3c(C)c(O)c4c(O)c(c(/C=N/N5CCN(C)CC5)c(O)c4c3C2=O)NC(=O)/C(C)=C\C=C\[C@H](C)[C@H](O)[C@@H](C)[C@@H](O)[C@@H](C)[C@H](OC(C)=O)[C@@H]1C [rifampin, reference compound]
Subjects who experienced AEs [5, 12]: 85%
Subjects with chromaturia ([5]; subjects receiving rifampin): 70%

Exposure of metabolite in plasma as share of total drug exposure ([8]; generally): < 9%
AUCinf [8, 13]: 159 (47.6) ^b ng·h/mL
AUClast [8, 13]: 118 (44.3) ng·h/mL
t1/2 [8, 13]: 17.6 (4.95) ^b h
Tmax ([8]; istradefylline 40 mg + steady-state rifampin 600 mg/day, median (min, max)): 3.0 (1.0, 6.0) h
AUClast [8, 14]: 123 (77.6) ng·h/mL
Tmax ([8]; istradefylline 40 mg alone, median (min, max)): 3.5 (2.0, 12.0) h
Geometric Mean Ratio (90%CI) of AUClast [8]: 1.04 (0.90–1.21)
Geometric Mean Ratio (90%CI) of Cmax [8]: 1.79 (1.59–2.01)
Geometric Mean Ratio (90%CI) of AUClast ([8]; listed as istradefylline M1): 1.04
Geometric Mean Ratio (90%CI) of Cmax ([8]; listed as istradefylline M1): 1.79
All M/P ratios ([8]; istradefylline alone or with rifampin (M8: except M/P ratio for Cmax after coadministration)): < 9%
Change in AUClast during rifampin coadministration (GMR comparison) ([8]; ln-transformed data): +4%
Change in Cmax during rifampin coadministration (GMR comparison) ([8]; ln-transformed data): +79%
AUClast, geometric mean [8, 16]: 110 (41.8) ng·h/mL
Cmax, geometric mean [8, 16]: 7.0 (29.0) ng/mL
AUClast, geometric mean [8, 17]: 105 (61.4) ng·h/mL
Cmax, geometric mean [8, 17]: 3.90 (46.3) ng/mL
M/P ratio (AUClast) [8, 18]: 0.0134 (0.0078)
M/P ratio (Cmax) [8, 18]: 0.0241 (0.0045)
Cmax ([8]; plasma, single oral istradefylline 40 mg alone, arithmetic mean (SD)): 4.34 (2.49) ng/mL
Compound: CCn1c(=O)c2c(nc(/C=C/c3ccc(O)c(OC)c3)n2C)n(CC)c1=O [M1 metabolite, 4′‐O‐monodesmethylated derivative of istradefylline]
